Measured values reported in ChEMBL document CHEMBL4837237, “Broomeanamides: Cyclic Octapeptides from an Isolate of the Fungicolous Ascomycete Sphaerostilbella broomeana from India” (J Nat Prod, 2021).
Converted amounts (≈) assume the structure as drawn. The source made the active and inactive calls. The rule behind the calls is not given here. Square brackets hold non-standard residues; d marks the D form. Peptide text beside a SMILES is read from it. ξ: configuration not given here. NMeF = CN[C@@H](Cc1ccccc1)C(=O)O; Ile(3ξ) = CCC(C)[C@H](N)C(=O)O; NMeL = CN[C@@H](CC(C)C)C(=O)O; NMeV = CN[C@H](C(=O)O)C(C)C

Assays:
Staphylococcus aureus [1] = experiment: Antibacterial activity against Staphylococcus aureus ATCC 29213 assessed as bacterial growth inhibition at 50 ug/disk measured after 24 to 72 hrs by disk diffusion assay; assay type: functional, organism-based; details: time 24-72 hrs
Summary of the method: (§1)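 Agar disk diffusion. Inoculum suspension (1–3 mL) mixed into 100 mL autoclaved medium cooled to 45 °C: yeast malt agar for the yeast, tryptic soy agar for the bacterium. Poured as 5 mL plates. 6.25 mm paper disks loaded with 50 μg sample, solvent evaporated. Incubated at room temperature 24–72 h. Amphotericin or gentamicin at 25 μg/disk as positive controls.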

Candida albicans [2] = experiment: Antifungal activity against Candida albicans ATCC10231 assessed as fungal growth inhibition at 50 ug/disk measured after 24 to 72 hrs by disk diffusion assay; assay type: functional, organism-based; details: time 24-72 hrs; summary of the method: as §1
Staphylococcus aureus [3] = experiment: Antibacterial activity against Staphylococcus aureus ATCC 43300 assessed as bacterial growth inhibition incubated for 24 hrs by alamarBlue dye based assay; assay type: functional
Summary of the method: (§2)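 Broth MIC, modified CLSI method. Overnight cultures diluted to OD600 0.8 in PBS, then 1000-fold in MOPS-buffered RPMI-1640. Exposed to serial dilutions from 0.25 to 128 μM. Growth read by adding 10% alamarBlue. S. aureus ATCC 43300: 24 h at 37 °C. C. albicans ATCC 10231: 48 h at 23 °C. C. neoformans H99: 48 h at 23 and at 37 °C. Controls: chlortetracycline + streptomycin (bacterium), amphotericin B (fungi).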

Candida albicans [4] = experiment: Antifungal activity against Candida albicans ATCC 10231 assessed as fungal growth inhibition incubated for 48 hrs by alamarBlue dye based assay; assay type: functional; summary of the method: as §2
Cryptococcus neoformans [5] = experiment: Antifungal activity against Cryptococcus neoformans H99 assessed as fungal growth inhibition incubated for 48 hrs at 23 degC by alamarBlue dye based assay; assay type: functional; summary of the method: as §2
Cryptococcus neoformans [6] = experiment: Antifungal activity against Cryptococcus neoformans H99 assessed as fungal growth inhibition incubated for 48 hrs at 37 degC by alamarBlue dye based assay; assay type: functional; summary of the method: as §2

CCC(C)[C@@H]1NC(=O)[C@H](CC(C)C)N(C)C(=O)[C@H](C(C)C)N(C)C(=O)[C@H](C)NC(=O)[C@H](Cc2ccccc2)N(C)C(=O)[C@@H]2CCCN2C(=O)[C@H](C(C)C)NC(=O)[C@H](CC(C)C)N(C)C1=O (some centres not stated) (cyclo(A[NMeV][NMeL][Ile(3ξ)][NMeL]VP[NMeF]))
Activity (Staphylococcus aureus [1]): Active | Activity (Candida albicans [2]): Active | MIC (Staphylococcus aureus [3]): 128 µg/mL (≈ 141 µM) | MIC (Candida albicans [4]): 64 µg/mL (≈ 70.4 µM) | MIC (Cryptococcus neoformans [5]): 128 µg/mL (≈ 141 µM) | MIC (Cryptococcus neoformans [6]): 8 µg/mL (≈ 8.8 µM)

O=C1N[C@@H](Cc2ccccc2)C(=O)N2CCC[C@@H]12
Activity (Staphylococcus aureus [1]): inactive | Activity (Candida albicans [2]): inactive

O=C1N/C(=C\c2ccccc2)C(=O)N2CCCC12 (configuration not stated)
Activity (Staphylococcus aureus [1]): inactive | Activity (Candida albicans [2]): inactive

CC(C)C[C@H]1C(=O)N[C@@H](C(C)C)C(=O)N2CCC[C@H]2C(=O)N(C)[C@@H](Cc2ccccc2)C(=O)N[C@@H](C)C(=O)N(C)[C@@H](C(C)C)C(=O)N(C)[C@@H](CC(C)C)C(=O)N[C@@H](C(C)C)C(=O)N1C (cyclo(A[NMeV][NMeL]V[NMeL]VP[NMeF]))
Activity (Staphylococcus aureus [1]): Active

C[C@@H]1[C@H](O)[C@@H](C)/C=C/C=C/C=C/C=C/C=C/C=C/C=C/[C@H](O[C@@H]2O[C@H](C)[C@@H](O)[C@H](N)[C@@H]2O)C[C@@H]2O[C@](O)(C[C@@H](O)C[C@@H](O)[C@H](O)CC[C@@H](O)C[C@@H](O)CC(=O)O[C@H]1C)C[C@H](O)[C@H]2C(=O)O [AMPHOTERICIN B]
MIC (Cryptococcus neoformans [5]): 0.85 µg/mL (≈ 0.92 µM) | MIC (Cryptococcus neoformans [6]): 0.85 µg/mL (≈ 0.92 µM)

O=C1/C(=C/c2ccccc2)NC(=O)C2(O)CCCN12 (configuration not stated)
Activity (Staphylococcus aureus [1]): inactive | Activity (Candida albicans [2]): inactive

CN1C(=O)C2CCCN2C(=O)/C1=C/c1ccccc1 (configuration not stated)
Activity (Staphylococcus aureus [1]): inactive | Activity (Candida albicans [2]): inactive
